Screening results: PubChem, The Scripps Research Institute Molecular Screening Center
M5 PAM: potentiates acetylcholine response at human M5 receptor; P08912; CHO-K1 hM5, Fluo-8 calcium, ACh EC20 PAM; 0% = ACh EC20, 100% = ACh EC100; activation, % at 3 µM; actives 0.3% (n = 360,000);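 active = activation above the run cutoff, the mean activation of all test compounds plus 3 SD, cut at about 18% in these data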
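Measured by: Fluo-8 calcium fluorescence; material: human M5 receptor in CHO-K1 cells; schedule: Post-acetylcholine fluorescence recording 140 s; benchmarks: low control EC20 acetylcholine (0%), high control EC100 acetylcholine (100%); read-out: Max/basal fluorescence ratio as % of EC20–EC100 ACh window; compound: single dose, 3 µM nominal final test concentration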
CHRM4 antagonist: blocks acetylcholine activation of human M4 receptor. inhibition, % at 3 µM. AID 624125. P08173. actives 0.73% (n = 360,000). CHO-hM4 cells, ACh EC80, Fluo-8 calcium fluorescence;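 active = inhibition above its plate's cutoff, the mean inhibition of sample wells plus 3 SD, cut at about 27% in these data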;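 note: 0% = acetylcholine EC80 with DMSO and 100% = DMSO without agonist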
Target sequence (P08173 whole entry, looked up): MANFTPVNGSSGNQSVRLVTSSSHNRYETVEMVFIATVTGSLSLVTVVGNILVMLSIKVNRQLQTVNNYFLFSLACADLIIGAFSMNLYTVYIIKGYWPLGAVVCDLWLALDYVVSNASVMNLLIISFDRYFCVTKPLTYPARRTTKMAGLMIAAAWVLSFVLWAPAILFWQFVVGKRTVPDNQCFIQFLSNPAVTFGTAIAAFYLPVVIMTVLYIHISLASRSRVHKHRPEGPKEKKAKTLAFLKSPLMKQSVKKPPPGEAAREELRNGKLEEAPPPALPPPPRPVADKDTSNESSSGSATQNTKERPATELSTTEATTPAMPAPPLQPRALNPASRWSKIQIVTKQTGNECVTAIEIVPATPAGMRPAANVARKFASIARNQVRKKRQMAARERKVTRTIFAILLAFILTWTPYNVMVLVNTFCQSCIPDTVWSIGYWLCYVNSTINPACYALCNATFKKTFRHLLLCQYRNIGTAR
CHRM5 antagonist: antagonists of human muscarinic M5 receptor (CHRM5) | CHO-hM5 cells, Fluo-8 calcium fluorescence, ACh EC80 | inhibition, % at 3 µM | actives 0.59% (n = 360,000);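 active = inhibition above a per-plate cutoff, the mean of that plate's test compounds plus 3 SD, cut at about 27% in these data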;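 note: 0% = acetylcholine EC80 with DMSO and 100% = DMSO without agonist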
CHRM5 agonist: CHRM5 agonism in calcium assay. actives 0.19% (n = 360,000). activation, % at 3 µM. AID 624037. CHO-K1 hM5 cells, Fluo-8 calcium fluorescence; 0% DMSO wells, 100% maximal acetylcholine response. P08912;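 active = activation above the run's mean over test compounds plus 3 SD, cut at about 23% in these data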;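 note: signal is peak over basal fluorescence ratio across the kinetic read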
M4 PAM: CHRM4 positive allosteric modulation; P08173; CHO-K1 hM4/Gqi5, Fluo-8 calcium fluorescence, ACh EC20; 0% = ACh EC20, 100% = maximal ACh; activation, % at 3 µM; actives 0.4% (n = 360,000); AID 624126;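 active = activation above its plate's cutoff, the mean activation of sample wells plus 3 SD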
CHRM4 agonist: agonists of human muscarinic M4 receptor (CHRM4); P08173; CHO-K1 hM4/Gqi5, Fluo-8 calcium fluorescence; vehicle 0%, full acetylcholine response 100%; activation, % at 3 µM; actives 0.14% (n = 360,000); AID 624127;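 active = activation above the run mean over all test wells plus 3 SD, cut at about 32% in these data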;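 note: peak over basal fluorescence ratio per well then scaled between controls; 0% = DMSO wells and 100% = acetylcholine at EC100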
Numbers without * were called inactive. In the library only some 1.8% were active in any assay of this set; here they are far more common.

SMILES | M5 PAM | CHRM4 antagonist | CHRM5 antagonist | CHRM5 agonist | M4 PAM | CHRM4 agonist
Cc1ccc(O)c([C@H](CCN(C(C)C)C(C)C)c2ccccc2)c1 | -18 | 100* | 99* | 0 | -19 | 5
Cc1ccc(NC(=O)CC2SC(=NC3CCCCC3)NC2=O)cc1 (stereo not given) | 1 | -9 | -2 | -5 | 18* | 0
O=C(NCCNC(=O)c1ccccc1)c1ccccc1 | -7 | -7 | 3 | 0 | 12 | 1
Cc1ccc(S(=O)(=O)NCC(C)n2cncn2)cc1C (stereo not given) | -1 | -5 | 9 | -3 | 13 | 2
Cc1ccc(Cn2nnc3c(=O)[nH]c(C4CCN(S(=O)(=O)c5ccc(S(=O)(=O)NC6CC6)cc5)CC4)nc32)cc1 | 2 | 12 | 1 | -6 | -10 | 1
CCOc1cc(C2C3=C(CC(C)(C)CC3=O)N(C)C3=C2C(=O)CC(C)(C)C3)ccc1O | 6 | 0 | 0 | 6 | 0 | 0
COC(=O)c1cnc(Nc2nc(CN)cs2)nc1C(F)(F)F | 0 | 1 | 3 | 0 | 1 | 1
Cc1sc2ncnc(NCC(O)c3ccc([N+](=O)[O-])cc3)c2c1C (stereo not given) | -14 | 13 | 36* | 5 | -9 | 20
O=C(O)c1cccc2c1/C(=N/O)c1ccccc1-2 | 20* | -11 | -12 | 4 | 2 | 1
Cc1ccc(C2=NNC(c3ccc(Cl)cc3)=Nc3ccccc32)o1 | 3 | 9 | -6 | -4 | 25* | 0
Cc1ccc(-n2nc3c(=O)n(CC(=O)NC4CCCCC4)nc(C)c3c2C)cc1 | -2 | -4 | 6 | -4 | -2 | 0
COc1cccc(/C=C(\C)C(=O)c2c(C)cc(C)[nH]c2=O)c1OC | 1 | 6 | 13 | -1 | 5 | 1
CC(C)Cn1c(-c2csc3c2CCCC3)n[nH]c1=S | -23 | 30* | 15 | -8 | -16 | -2
O=C(NCc1cccc(Cl)c1)c1ccc(CS(=O)Cc2ccccc2Cl)o1 (stereo not given) | -1 | -10 | 2 | 0 | -14 | 14
C[C@H](CO)N1C[C@H](C)[C@@H](CN(C)S(=O)(=O)c2ccc(Cl)cc2)Oc2ccc(NS(=O)(=O)c3ccccc3)cc2CC1=O | 2 | -15 | 10 | -4 | 9 | 3
O=C(NCC1CCN(Cc2cccc(Cl)c2)CC1)C1CCCN(c2ncnc3c2nc2n3CCCCC2)C1 (stereo not given) | -14 | 36* | 13 | -9 | -12 | 8
CCOc1cc(CNCCSc2nnnn2C)cc(Br)c1OCc1ccc(F)cc1 | -21 | 28* | 25 | -1 | -14 | 22
CC(=O)Nc1ccc(Nc2ncnc3c2cnn3-c2ccccc2)cc1 | 0 | 28* | 5 | -1 | 21 | 6
CC(=O)Nc1ccc(OCC(O)Cn2c3ccccc3c3ccccc32)c(C)c1 (stereo not given) | -12 | 27* | 15 | 11 | -11 | 26
Cc1c(Br)cccc1NC(=O)C1(C)CCN1Cc1ccc(OC(C)C)cc1 (stereo not given) | 5 | -2 | -7 | -2 | -2 | 2
CN(Cc1ccccc1)C(=O)c1cccc(NC(=O)Cc2cccc([N+](=O)[O-])c2)c1 | -14 | 2 | 13 | -1 | -12 | 17
Cc1ccc(NC(=O)CCN2CC(C)OC(C)C2)cc1 (stereo not given) | 6 | -17 | -4 | -1 | 3 | 1
Nc1nonc1C(=O)NCCNCc1cc(Br)ccc1OCc1ccccc1F | -13 | 32* | 16 | 0 | -16 | 16
CN(CCC1CCOCC1)C(=O)C1CCC(=O)N(CCc2ccccc2)C1 (stereo not given) | -3 | 4 | 0 | -1 | 3 | 1
O=C(NC(=S)NNC(=O)c1ccccc1O)c1ccccc1 | -1 | 5 | 11 | 1 | -2 | 6
SMILES | M5 PAM | CHRM4 antagonist | CHRM5 antagonist | CHRM5 agonist | M4 PAM | CHRM4 agonist
N#C/C(=C/c1ccncc1)c1nc2ccccc2s1 | -15 | 25 | 30* | 26* | -12 | 21
CC(=O)c1ccc(N(CC(=O)NC2CCCC2)C(=O)CNC(=O)c2ccco2)cc1 | 7 | -3 | 0 | -3 | 4 | 1
CCN(CC)CCCNc1nc2ccccc2c2nc(-c3ccncc3)nn12 | -1 | 2 | 0 | -2 | 3 | 4
CC(C)n1c(=O)c2ccccc2n1Cc1cn(C2CCCC2)nn1 | 0 | -4 | 7 | -5 | -2 | 0
CCOc1ccc(CNC(=O)CCS(=O)(=O)c2ccc3c(c2)NC(=O)CO3)cc1OC | -5 | -2 | 12 | -4 | 2 | 3
CC(CN1c2ccccc2Sc2ccccc21)N(C)C (stereo not given) | -18 | 99* | 99* | 0 | -19 | 1
O=C(c1cccc(Cl)c1)N1CCC(=O)N([C@H](COCc2cccc(Cl)c2)Cc2ccccc2)CC1 | -8 | 0 | 17 | 3 | -4 | 7
CCOC(=O)C(NC(=O)CC)(Nc1cc(C)on1)C(F)(F)F (stereo not given) | 6 | -8 | -7 | -3 | 34* | 1
COc1cc(OC)c(OC)cc1CCC(C)NC(=O)Cc1ccccc1 (stereo not given) | 6 | -11 | -1 | -1 | 0 | 2
Cc1csc(C(C)NC(=O)c2ccc(OC3CCN(CCc4ccccc4)CC3)cc2)n1 (stereo not given) | 4 | 4 | -10 | -10 | -19 | 2
Cc1cc([N+](=O)[O-])nn1CC(=O)N/N=C/c1ccccc1O | 1 | 0 | 2 | 1 | -9 | 0
Cc1oc(S(=O)(=O)N2CCCCC2)cc1NC(=O)Nc1ccc(Cl)cc1 | -28 | 1 | 32* | 9 | -24 | 22
CCOC(=O)/C(=C\C=C1/Sc2ccccc2N1CC)C(C)=O | -15 | 4 | 10 | 36* | -29 | 52*
CC1Cc2ccccc2N1C(=O)CN1CCCCC1 (stereo not given) | -7 | -2 | 7 | 0 | -7 | 17
Cc1c(C(=O)Nc2ccc3c(c2)OCCO3)sc2nc(-c3ccccc3)cn12 | -25 | 34* | 28* | 6 | -11 | 30
COC(=O)c1cc(CNC(=O)Cc2ccsc2)ccc1OC | -3 | 98* | 10 | -2 | -22 | -1
O=C(Nc1cccc(Cl)c1)Nc1nnc(-c2ccncc2)s1 | -18 | 17 | 32* | 9 | -12 | 15
